# Published values from different studies.
# Lines come from different studies, so protocols differ.
# Target: Serine/threonine-protein kinase 38-like (STK38L, Homo sapiens, UniProt Q9Y2H1)
SMILES,assay,conditions,remaining binding
Cc1cc(NC(=O)c2cccc(S(F)(F)(F)(F)F)c2)cc(-n2ccn3nc(-c4cccnc4)cc23)c1,"cell-free assay, competition with immobilised ligand",1 µM,100%
N[C@@H]1CCN(c2nccc(-c3cnn4ncccc34)n2)C1,binding,1 µM,100%
CC(C)(O)c1cncc(-c2nc3ccc(F)cc3n2C2CC2)c1,"cell-free assay, competition with immobilised ligand",1 µM,100%
CN(C)c1nccc(-c2cnn3ncccc23)n1,binding,1 µM,85%
CN(C)C(=O)Cn1cc(-c2nc(C3(c4ccc(-c5cnc(N)nc5)cc4)CC3)no2)cn1,"cell-free assay, competition with immobilised ligand",1 µM,81%
Cc1cnn2ncc(-c3ccnc(N(C)C)n3)c2c1,binding,1 µM,100%
COc1ncc2cc3ccccc3nc2c1C#N,"binding, competition with immobilised ligand",5 µM,87%
O=S(=O)(NC1CCC(c2cc(F)ccc2F)(S(=O)(=O)c2ccc(Cl)cc2)CC1)C(F)(F)F (stereo not shown),"binding, competition with immobilised ligand",1 µM,75%
C[C@H]1CCN(c2nccc(-c3cnn4ncccc34)n2)C1,binding,1 µM,83%
C=CC(=O)N1CCC(C(=O)NCC(=O)N2CCN(c3nc(-c4cnc(N)nc4C(F)F)nc(N4CCOCC4)n3)CC2)CC1,"binding, competition with immobilised ligand",1 µM,97%
C[C@@H](c1ccc(-n2cnc3c(N)ncnc32)cc1)N1CCc2nn(C)c(Cc3ccccc3)c2C1=O,"binding, competition with immobilised ligand",0.1 µM,80%
F[C@@H]1CCN(c2nccc(-c3cnn4ncccc34)n2)C1,binding,1 µM,100%
COc1cccc(CNC(=O)c2nc3scc(COCc4ccc(C(=O)O)cc4)c3c(=O)[nH]2)c1,"cell-free assay, competition with immobilised ligand",1 µM,87.7%
COc1cnc(Nc2cccc(S(N)(=O)=O)c2)nc1N1CCN(c2ccccc2)CC1,"binding, competition with immobilised ligand",1 µM,96%
O=C(NCC1CCOCC1)c1n[nH]cc1NC(=O)c1c(F)cccc1F,"binding, competition with immobilised ligand",1 µM,87%
CN(c1nccc(-c2cnn3ncccc23)n1)C1CC1,binding,1 µM,100%
O=C(c1ccc(Nc2ncc(Cl)c(-c3ccc(Cl)s3)n2)cc1)N1CCC(N2CCCC2)CC1,"binding, competition with immobilised ligand",1 µM,84%
CC1CCCN1c1nccc(-c2cnn3ncccc23)n1 (stereo not shown),binding,1 µM,100%
O=C(c1ccc(Nc2ncc(Cl)c(-c3cc4ccccc4s3)n2)cc1)N1CCC(N2CCCC2)CC1,"binding, competition with immobilised ligand",1 µM,74%
COc1ccc2c(c1)O[C@@H](c1ccc(OC)c(OC)c1)C[C@H]2NC(=O)C1(c2ccc3c(c2)OC(F)(F)O3)CC1,"cell-free assay, competition with immobilised ligand",1 µM,100%
O=C(NCCCN1CCOCC1)c1ccc(Nc2ncc(Cl)c(-c3ccc(Cl)s3)n2)cc1,"binding, competition with immobilised ligand",1 µM,82%
Cc1cc(C)c(-n2ccn3nc(-c4cccnc4)cc23)cc1NC(=O)c1cc(C#N)cc(S(F)(F)(F)(F)F)c1,"binding, competition with immobilised ligand",0.1 µM,98.9%
